# Calls of active or inactive are those of the source. The rule behind the calls is not given here.
# Columns and labels:
# Mus musculus [1] = test: Antioxidant activity in carrageenan-stimulated ICR mouse assessed as increase in SOD activity at 8 mg/kg, ip measured after 5 hrs; type: functional; settings: route intraperitoneal
# How it was run: (§1)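 Male ICR mice (n = 6 per group) received the drug 30 min before intraplantar carrageenan, and paw tissue was taken at the 5th hr. Total SOD was measured by inhibition of cytochrome c reduction, CAT by Aebi's method, and cytosolic GPx by Paglia–Valentine. Activities are in U/mg protein, given as mean ± SEM.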
# RAW264.7 [2] = test: Antiinflammatory activity in mouse RAW264.7 cells assessed as inhibition of LPS-induced TNFalpha production at 10 uM administered 1 hr before LPS challenge measured after 24 hrs by ELISA
# Mus musculus [3] = test: Antiinflammatory activity in carrageenan-stimulated ICR mouse assessed as effect on shape of collagen fiber at 8 mg/kg, ip measured after 5 hrs; type: functional, organism-based; design: dose 8 mg/kg
# How it was run: (§2)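 Male ICR mice were dosed 30 min before intraplantar carrageenan, and paw biopsies were taken 5 h later. Tissue was fixed in Dietric solution for 1 week at room temperature, dehydrated in graded ethanol and paraffin-embedded. 7-thickness sections were stained with hematoxylin–eosin or Van Gieson and examined by light microscopy.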
# Mus musculus [4] = test: Antiinflammatory activity in carrageenan-stimulated ICR mouse assessed as decrease in cellular infiltration to intercellular spaces at 8 mg/kg, ip measured after 5 hrs; type: functional, organism-based; design: dose 8 mg/kg; how it was run: as §2
# RAW264.7 [5] = test: Antiinflammatory activity in mouse RAW264.7 cells assessed as inhibition of LPS-induced PGE2 production at 10 uM administered 1 hr before LPS challenge measured after 24 hrs by ELISA
# Mus musculus [6] = test: Antiinflammatory activity in ICR mouse assessed as inhibition of carrageenan-induced hind paw edema at 8 mg/kg, ip measured after 5 hrs; type: functional, organism-based; design: dose 8 mg/kg
# Mus musculus [7] = test: Antiinflammatory activity in ICR mouse assessed as decrease in carrageenan-induced serum TNFalpha level at 8 mg/kg, ip measured after 5 hrs; type: functional, organism-based; design: dose 8 mg/kg
# How it was run: (§3)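 Male ICR mice (18–25 g, n = 6 per group). Carrageenan was injected intraplantar into the paw, with drug given 30 min beforehand. Serum was collected at the 5th hr. Nitrite was measured colorimetrically by Griess reaction, and TNF-α by commercial ELISA. Data are mean ± SEM.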
# RAW264.7 [8] = test: Antiinflammatory activity in mouse RAW264.7 cells assessed as inhibition of LPS-induced TNFalpha production administered 1 hr before LPS challenge measured after 24 hrs by ELISA
# Mus musculus [9] = test: Antiinflammatory activity in carrageenan-stimulated ICR mouse assessed as reduction in COX2 immunoreactive cells at 8 mg/kg, ip measured after 5 hrs; type: functional, organism-based; design: dose 8 mg/kg
# RAW264.7 [10] = test: Antiinflammatory activity in LPS-stimulated mouse RAW264.7 cells assessed as inhibition of iNOS protein expression after 24 hrs by Western blot analysis; type: functional, cell-based
# RAW264.7 [11] = test: Antiinflammatory activity in mouse RAW264.7 cells assessed as inhibition of LPS-induced TNFalpha production at 5 uM administered 1 hr before LPS challenge measured after 24 hrs by ELISA
# RAW264.7 [12] = test: Inhibition of JNK phosphorylation in LPS-stimulated mouse RAW264.7 cells at 5 to 20 uM after 30 mins by Western blot analysis; type: cell-based
# How it was run: (§4)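 RAW 264.7 cells were pretreated with test agent, then stimulated with LPS for 30 min. Phospho-ERK, phospho-JNK and phospho-p38 were assessed by Western blot: RIPA lysates, 30 µg protein, SDS-PAGE, PVDF, primary antibody overnight at 4 °C, HRP secondary and ECL detection.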
# Mus musculus [13] = test: Antioxidant activity in carrageenan-stimulated ICR mouse assessed as increase in GPx activity at 4 mg/kg, ip measured after 5 hrs; type: functional; settings: route intraperitoneal; how it was run: as §1
# RAW264.7 [14] = test: Antiinflammatory activity in mouse RAW264.7 cells assessed as inhibition of LPS-induced NO production at 20 uM administered 1 hr before LPS challenge measured after 24 hrs by Griess method; type: functional, cell-based
# Mus musculus [15] = test: Antiinflammatory activity in carrageenan-stimulated ICR mouse assessed as decrease in neutrophil number at 8 mg/kg, ip measured after 5 hrs; type: functional, organism-based; design: dose 8 mg/kg; how it was run: as §2
# RAW264.7 [16] = test: Antiinflammatory activity in mouse RAW264.7 cells assessed as inhibition of LPS-induced PGE2 production at 20 uM administered 1 hr before LPS challenge measured after 24 hrs by ELISA
# Mus musculus [17] = test: Antioxidant activity in carrageenan-stimulated ICR mouse assessed as increase in CAT activity at 2 mg/kg, ip measured after 5 hrs; type: functional; settings: route intraperitoneal; how it was run: as §1
# [18] = molecular target: MAP kinase p38 (Mus musculus) (UniProt P47811+O08911+Q9WUI1+Q9Z1B7); test: Inhibition of p38 phosphorylation in LPS-stimulated mouse RAW264.7 cells at 5 to 20 uM after 30 mins by Western blot analysis; type: cell-based; how it was run: as §4
# Mus musculus [19] = test: Antiinflammatory activity in ICR mouse assessed as decrease in carrageenan-induced serum NO level at 8 mg/kg, ip measured after 5 hrs; type: functional, organism-based; design: dose 8 mg/kg; how it was run: as §3
# Mus musculus [20] = test: Antiinflammatory activity in ICR mouse assessed as decrease in carrageenan-induced MDA level at 8 mg/kg, ip measured after 5 hrs; type: functional, organism-based; design: dose 8 mg/kg
# How it was run: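 Male ICR mice (n = 6 per group) were dosed 30 min before intraplantar carrageenan. MDA in the edematous paw tissue was determined at the 5th hr after carrageenan.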
# Mus musculus [21] = test: Antiinflammatory activity in carrageenan-stimulated ICR mouse assessed as reduction in iNOS immunoreactive cells at 8 mg/kg, ip measured after 5 hrs; type: functional, organism-based; design: dose 8 mg/kg
# Mus musculus [22] = test: Antiinflammatory activity in ICR mouse assessed as decrease in carrageenan-induced serum TNFalpha level at 8 mg/kg, ip; type: functional, organism-based; design: dose 8 mg/kg; how it was run: as §3
# RAW264.7 [23] = test: Antiinflammatory activity in mouse RAW264.7 cells assessed as inhibition of LPS-induced NO production at 5 uM administered 1 hr before LPS challenge measured after 24 hrs by Griess method; type: functional, cell-based
# RAW264.7 [24] = test: Down regulation of iNOS protein expression in LPS-stimulated mouse RAW264.7 cells at 20 uM after 24 hrs by Western blot analysis; type: functional
# How it was run: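 RAW 264.7 cells were pretreated with test agent for 1 h, then stimulated with 100 ng/mL LPS for 24 h. Lysates were made in RIPA buffer and 30 µg protein resolved by SDS-PAGE, blotted to PVDF and blocked with 1% BSA. Primary antibody ran overnight at 4 °C, HRP secondary 1 h at 37 °C. Detection was by ECL, with band intensity expressed relative to control.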
# Mus musculus [25] = test: Antiinflammatory activity in ICR mouse assessed as decrease in carrageenan-induced inflammatory response at 8 mg/kg, ip measured after 5 hrs; type: functional, organism-based; design: dose 8 mg/kg; how it was run: as §2
compound,measurement,setting,value
COc1cc(CCCc2c(OC)cc(O)c(OC)c2OC)ccc1O [VISCOLIN],Activity,Mus musculus [1],4.08 U/mg
same,Activity,RAW264.7 [2],Active
same,Activity,Mus musculus [3],Active
same,Activity,Mus musculus [4],Active
same,Activity,RAW264.7 [5],Active
same,Activity,Mus musculus [6],Active
same,Activity,Mus musculus [7],Active
same,Activity,RAW264.7 [8],Dose-dependent effect
same,IC50,RAW264.7 [8],17.3 µM
same,Activity,Mus musculus [9],Active
same,Activity,RAW264.7 [10],Dose-dependent effect
same,Activity,RAW264.7 [11],Active
same,inhibition,RAW264.7 [12],inactive
same,Activity,Mus musculus [13],10.97 U/mg
same,Activity,RAW264.7 [14],Active
same,Activity,Mus musculus [15],Active
same,Activity,RAW264.7 [16],Active
same,Activity,Mus musculus [17],3.92 U/mg
same,inhibition,[18],inactive
same,Activity,Mus musculus [19],Active
same,Activity,Mus musculus [20],Active
same,Activity,Mus musculus [21],Active
same,Activity,Mus musculus [22],Active
same,Activity,RAW264.7 [23],Active
same,Activity,RAW264.7 [24],83.8%
same,Activity,Mus musculus [25],Active

# — ChEMBL document CHEMBL1938286, “A concise synthesis of viscolin, and its anti-inflammatory effects through the suppression of iNOS, COX-2, ERK phosphorylation and proinflammatory cytokines expressions” (Eur J Med Chem, 2012)
